Experimental data reported in ChEMBL document CHEMBL4715702, “Overcoming multidrug resistance by targeting mitochondria with NO-donating doxorubicins” (Bioorg Med Chem, 2016).
Activity calls are given as the source filed them. The calls are words filed in the database; no cut-off is given here.

Legend:
[1] = Prodrug release in human HT-29 cells assessed as increase in NO level by measuring nitrite release at 5 uM incubated for 24 hrs by spectrophotometric analysis; format: ADME, cell-based; conditions: ht-29, 24 h
In short: (§1)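 After 24 h culture with 5 µmol/L compound, medium mixed 1:1 with Griess reagent, 10 min 37°C in dark, absorbance 540 nm. Cell-free blank subtracted; nitrite expressed as nmol/mg cell protein. HT29/dx maintained in 200 nmol/L DOXO. Triplicate, mean ± SD (n = 3).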

[2] = Stability of the compound assessed as human serum esterase-mediated compound hydrolysis by measuring half life at 100 uM by RP-HPLC analysis; format: ADME, cell-free
In short: (§2)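 Compound from 10 mM DMSO stock added to human male AB serum preheated to 37 °C, 100 µM final, incubated at 37 ± 0.5 °C. Aliquots deproteinized with acetonitrile/0.1% HCOOH, centrifuged, filtered. Parent and degradation products quantified by RP-HPLC (234 and 480 nm) against 1–100 µM calibration. At least triplicate.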

HT-29 [3] = assay: Induction of apoptosis in human HT29 cells assessed as activation of caspase 9 using LEHD-AMC substrate at 5 uM incubated for 24 hrs by fluorescence based assay; format: functional, cell-based
In short: (§3)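 Cells 24 h in 5 µmol/L compound or fresh medium, lysed in HEPES/KOH buffer pH 7.5. 20 µg lysate incubated 1 h at 37°C with 20 µmol/L LEHD-AMC (caspase 9) or DEVD-AMC (caspase 3) in HEPES/CHAPS/sucrose/DTT buffer pH 7.5. Stopped with ice-cold 0.1% TCA; AMC fluorescence ex 380/em 460 nm, converted to nmol AMC/µg protein via AMC standards. Triplicate.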

HT-29 [4] = assay: Induction of apoptosis in doxorubicin-resistant human HT29 cells assessed as activation of caspase 9 using LEHD-AMC substrate at 5 uM incubated for 24 hrs by fluorescence based assay; format: functional, cell-based; in short: as §3
HT-29 [5] = assay: Induction of apoptosis in human HT29 cells assessed as activation of caspase 3 using DEVD-AMC substrate at 5 uM incubated for 24 hrs by fluorescence based assay; format: functional, cell-based; in short: as §3
HT-29 [6] = assay: Induction of apoptosis in doxorubicin-resistant human HT29 cells assessed as activation of caspase 3 using DEVD-AMC substrate at 5 uM incubated for 24 hrs by fluorescence based assay; format: functional, cell-based; in short: as §3
[7] = Prodrug release in doxorubicin-resistant human HT-29 cells assessed as increase in NO level by measuring nitrite release at 5 uM incubated for 24 hrs by spectrophotometric analysis; format: ADME, cell-based; conditions: ht-29, 24 h; in short: as §1
[8] = Prodrug release in human HT-29 cells assessed as increase in NO level by measuring plasma membrane associated MRP1/BCRP nitration mediated drug uptake at 5 uM incubated for 24 hrs by spectrofluorometric analysis; format: ADME, cell membranes; conditions: ht-29, 24 h
In short: (§4)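 Cells 24 h with 5 µmol/L compound; DOXO in whole-cell lysates measured fluorimetrically (ex 475/em 553 nm), cell-free blank subtracted, converted to nmol DOXO/mg protein by calibration curve. Triplicate, mean ± SD.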

[9] = Prodrug release in human HT-29 cells assessed as increase in NO level by measuring mitochondria associated MRP1/BCRP nitration mediated drug uptake at 5 uM incubated for 24 hrs by spectrofluorometric analysis; format: ADME; conditions: ht-29, 24 h
In short: (§5)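 Cells 24 h with 5 µmol/L compound; mitochondrial fractions isolated (porin check by immunoblot), DOXO measured fluorimetrically (ex 475/em 553 nm) with blank subtraction and calibration curve; expressed as nmol DOXO/mg mitochondrial protein. Triplicate, mean ± SD.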

[10] = Prodrug release in doxorubicin-resistant human HT-29 cells assessed as increase in NO level by measuring mitochondria associated MRP1/BCRP nitration mediated drug uptake at 5 uM incubated for 24 hrs by spectrofluorometric analysis; format: ADME; conditions: ht-29, 24 h; in short: as §5
HT-29 [11] = assay: Upregulation of iNOS protein expression in human HT-29 cells; format: functional, cell-based
In short: (§6)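 HT29 and HT29/dx cells incubated 24 h with compound or fresh medium; lysed in MLB buffer pH 7.5, sonicated, centrifuged 13,000 x g 10 min 4°C; iNOS detected in whole-cell lysate by Western blotting.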

HT-29 [12] = assay: Upregulation of iNOS protein expression in doxorubicin-resistant human HT-29 cells; format: functional, cell-based; in short: as §6
H9c2 = assay: Cardiotoxicity against rat H9c2 cells assessed as LDH release at 5 uM incubated for 24 hrs; format: toxicity, cell-based; conditions: h9c2, 24 h
In short: (§7)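 Extracellular medium spun 12,000 × g 5 min; cells detached, sonicated in 82.3 mmol/L triethanolamine phosphate-HCl pH 7.6. LDH activity read in medium and lysate at 340 nm over 6 min, as µmol NADH oxidized/min/dish; extracellular LDH given as % of total dish activity. Compounds from DMSO stock, 5 µM final, 1% DMSO; controls 1% DMSO. Triplicate, mean ± SD.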

[13] = Prodrug release in doxorubicin-resistant human HT-29 cells assessed as increase in NO level by measuring plasma membrane associated MRP1/BCRP nitration mediated drug uptake at 5 uM incubated for 24 hrs by spectrofluorometric analysis; format: ADME, cell membranes; conditions: ht-29, 24 h; in short: as §4
[14] = Prodrug release in human HT-29 cells assessed as increase in NO level by measuring induction of P-glycoprotein nitration in plasma membrane at 5 uM incubated for 24 hrs by western blot analysis; format: cell membranes, Cell membrane; conditions: ht-29, 24 h
In short: (§8)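 Cells 24 h with 5 µmol/L compound. Plasma-membrane proteins isolated by surface biotinylation, 50 µg run on SDS-PAGE, probed for Pgp with pancadherin loading control; nitration detected by Western blot, peroxidase secondary and chemiluminescence. Representative of three experiments.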

HT-29 [15] = assay: Cytotoxicity against doxorubicin-resistant human HT-29 cells assessed as LDH release at 5 uM incubated for 24 hrs; format: functional, cell-based; in short: as §7
[16] = Stability of the compound assessed as human serum esterase-mediated compound hydrolysis by measuring parent compound remaining at 100 uM measured after 24 hrs by RP-HPLC analysis; format: ADME, cell-free; conditions: read-out: Stabilty; in short: as §2
HT-29 [17] = assay: Cytotoxicity against human HT-29 cells assessed as LDH release at 5 uM incubated for 24 hrs; format: functional, cell-based; in short: as §7
[18] = Prodrug release in human HT-29 cells assessed as increase in NO level by measuring induction of P-glycoprotein nitration in mitochondria at 5 uM incubated for 24 hrs by western blot analysis; conditions: ht-29, 24 h
In short: (§9)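 Cells 24 h with 5 µmol/L compound. Mitochondrial extracts, 10 µg protein, run on SDS-PAGE and probed for Pgp, porin as loading control; nitration detected by Western blot with peroxidase secondary and chemiluminescence. Representative of three experiments.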

[19] = Prodrug release in doxrubicin-resistant human HT-29 cells assessed as increase in NO level by measuring induction of P-glycoprotein nitration in mitochondria at 5 uM incubated for 24 hrs by western blot analysis; conditions: ht-29, 24 h; in short: as §9
[20] = Prodrug release in doxorubicin-resistant human HT-29 cells assessed as increase in NO level by measuring induction of P-glycoprotein nitration in plasma membrane at 5 uM incubated for 24 hrs by western blot analysis; format: cell membranes, Cell membrane; conditions: ht-29, 24 h; in short: as §8

Drug metabolism [1] | half-life at 100 µM [2] | Drug metabolism [7] | Drug uptake [8] | Drug uptake [13] | Activity [14] | Activity [18] | Activity [19] | Activity [20] | Compound | Activity (HT-29 [3]) | Activity (HT-29 [4]) | Activity (HT-29 [5]) | Activity (HT-29 [6]) | Activity (HT-29 [11]) | Activity (HT-29 [12]) | Activity (H9c2) | other results
Metabolite_Detected | 6 h | Metabolite_Detected | – | – | – | – | – | – | COc1cccc2c1C(=O)c1c(O)c3c(c(O)c1C2=O)C[C@@](O)(C(=O)COC(=O)CCCC(CO[N+](=O)[O-])O[N+](=O)[O-])C[C@@H]3O[C@H]1C[C@H](N)[C@H](O)[C@H](C)O1.Cl (stereo partly drawn) | inactive | inactive | inactive | inactive | – | – | – | –
Metabolite_Detected | – | – | Active | Not Active | Not Active | – | – | – | COc1cccc2c1C(=O)c1c(O)c3c(c(O)c1C2=O)C[C@@](O)(C(=O)CO)C[C@@H]3O[C@H]1C[C@H](N)[C@H](O)[C@H](C)O1 [DOXORUBICIN] | – | – | – | – | Active | inactive | Toxic | Drug uptake [9]: Active; Drug uptake [10]: Not Active
Metabolite_Detected | > 24 h | Metabolite_Detected | – | – | – | – | – | – | COc1cccc2c1C(=O)c1c(O)c3c(c(O)c1C2=O)C[C@@](O)(C(=O)COC(=O)c1ccc(Oc2no[n+]([O-])c2S(=O)(=O)c2ccccc2)cc1)C[C@@H]3O[C@H]1C[C@H](N)[C@H](O)[C@H](C)O1.Cl | Active | Active | Active | Active | Active | Active | Non-Toxic | Activity (HT-29 [15]): Active; remaining at 24 h, 100 µM [16]: 73.5%; Activity (HT-29 [17]): Active
Metabolite_Detected | 26.7 h | Metabolite_Detected | Active | Active | Not Active | Not Active | Not Active | Not Active | COc1cccc2c1C(=O)c1c(O)c3c(c(O)c1C2=O)C[C@@](O)(C(=O)COC(=O)c1ccc(OCCCO[N+](=O)[O-])cc1)C[C@@H]3O[C@H]1C[C@H](N)[C@H](O)[C@H](C)O1.Cl | inactive | inactive | inactive | inactive | – | – | – | –
Metabolite_Detected | 34.7 h | Metabolite_Detected | Active | Active | Not Active | Not Active | Not Active | Not Active | COc1cccc2c1C(=O)c1c(O)c3c(c(O)c1C2=O)C[C@@](O)(C(=O)COC(=O)c1ccc(OCC(CO[N+](=O)[O-])O[N+](=O)[O-])cc1)C[C@@H]3O[C@H]1C[C@H](N)[C@H](O)[C@H](C)O1.Cl (stereo partly drawn) | inactive | inactive | inactive | inactive | – | – | – | –
Metabolite_Detected | 2.8 h | Metabolite_Detected | Not Active | – | – | Not Active | Not Active | – | COc1cccc2c1C(=O)c1c(O)c3c(c(O)c1C2=O)C[C@@](O)(C(=O)COC(=O)c1ccc(C(=O)OCO/N=[N+](\[O-])N2CCCC2)cc1)C[C@@H]3O[C@H]1C[C@H](N)[C@H](O)[C@H](C)O1.Cl | inactive | inactive | inactive | inactive | – | – | – | Activity [13]: Not Active
Metabolite_Detected | 4.9 h | Metabolite_Detected | Active | Active | – | – | – | Not Active | COc1cccc2c1C(=O)c1c(O)c3c(c(O)c1C2=O)C[C@@](O)(C(=O)COC(=O)CCCCCO[N+](=O)[O-])C[C@@H]3O[C@H]1C[C@H](N)[C@H](O)[C@H](C)O1.Cl | – | – | – | – | – | – | – | –
Metabolite_Detected | 16 h | Metabolite_Detected | Active | Active | Not Active | – | – | Not Active | COc1cccc2c1C(=O)c1c(O)c3c(c(O)c1C2=O)C[C@@](O)(C(=O)COC(=O)c1ccc(CC(CO[N+](=O)[O-])O[N+](=O)[O-])cc1)C[C@@H]3O[C@H]1C[C@H](N)[C@H](O)[C@H](C)O1 (stereo partly drawn) | Active | Active | Active | Active | Active | Active | Non-Toxic | Drug uptake [9]: Active; Activity (HT-29 [15]): Active; Drug uptake [10]: Active; Activity (HT-29 [17]): Active
Metabolite_Detected | 24.6 h | Metabolite_Detected | Active | Active | Not Active | Not Active | Not Active | Not Active | COc1cccc2c1C(=O)c1c(O)c3c(c(O)c1C2=O)C[C@@](O)(C(=O)COC(=O)c1ccc(CCCO[N+](=O)[O-])cc1)C[C@@H]3O[C@H]1C[C@H](N)[C@H](O)[C@H](C)O1.Cl | inactive | inactive | inactive | inactive | – | – | – | –
